Results pooled from the literature.
Organism: Escherichia coli
Read-out: microbial growth

| Structure (SMILES) | test | test system | setting | MIC |
| --- | --- | --- | --- | --- |
| Cc1ccc2nc(-c3cccnc3)[nH]c2c1 | broth dilution | ATCC25922 | – | 128 µg/mL |
| O=C(CCCCCCCCCC[P+](c1ccccc1)(c1ccccc1)c1ccccc1)Nc1ccc(O)c(O)c1.[Br-] | broth dilution | ATCC25922 | 18 h | > 32 µg/mL |
| N=C(N)c1ccc(OCc2cccc(COc3ccc(C(=N)N)cc3)c2)cc1 | – | BW25113 | – | > 200 µg/mL |
| COc1ccc(-c2nc3ccccc3n2Cc2ccccc2)cc1OC | broth dilution | ATCC25922 | – | 64 µg/mL |
| Cn1cc(NC(=O)C(CC(N)=O)NC(=O)c2ccc(NC(=O)c3ccc(C#N)cc3)cc2)cc1-c1nc2ccc(C(=O)Nc3ccc(C(=O)O)cc3)c(O)c2[nH]1 (centres unmarked) | – | DSM1116 | – | > 64 µg/mL |
| CC(NCCCNC(=O)c1ccc(Cl)s1)c1cc2cc(Br)ccc2[nH]1 (centres unmarked) | broth dilution | ATCC25922 | – | 32 µg/mL |
| CCCCCCC/C=C/C(=O)N1C(=O)/C(=C(\O)c2ccc(OCOCCOC)cc2)C(=O)C1CC(C)C (centres unmarked) | – | K12, K12 | – | > 200 µg/mL |
| COc1c(C)c(OC(=O)c2ccccc2)c(C)c(O)c1C(=O)/C=C/c1ccccc1 | broth dilution | ATCC25922 | – | 5000 µg/mL |
| CC(C)Oc1c(NC(=O)c2ccc(NC(=O)[C@H](CC(N)=O)NC(=O)c3ccc(NC(=O)c4ccc(C#N)cc4)cc3)cc2)ccc(C(=O)NC2CCNCC2)c1O | – | DSM1116 | – | > 64 µg/mL |
| CNC(=O)c1cc(Oc2ccc(NC(=O)Nc3ccc(Cl)c(C(F)(F)F)c3)cc2)ccn1 | – | CFT073 | – | > 100 µM |
| COc1c(C)c(OC(C)=O)c(C)c(OC(C)=O)c1C(=O)/C=C/c1ccccc1 | broth dilution | ATCC25922 | – | 5000 µg/mL |
| Cc1ccc(C)n1-c1ccc(-c2nnc(-c3ccc(O)cc3)[nH]2)cc1 | broth dilution | ATCC10536 | 18 h | 250 µg/mL |
| CC(C)Oc1c(NC(=O)c2ccc(NC(=O)[C@H](CC(N)=O)NC(=O)c3ccc(-c4nn[nH]c4-c4ccc(C#N)cc4)cc3)cc2)ccc(C(=O)Nc2ccc(C(=O)O)cc2)c1O | – | DSM1116 | – | > 64 µg/mL |
| N=C(N)c1ccc(OCCC(CCOc2ccc(C(=N)N)cc2)c2ccccc2)cc1 (centres unmarked) | broth dilution | W3110 | – | 200 µg/mL |
| CO[C@H]1O[C@H](COC(c2ccccc2)(c2ccccc2)c2ccccc2)[C@@H](OC(=O)c2ccc(C(C)(C)C)cc2)[C@H](OC(=O)c2ccc(C(C)(C)C)cc2)[C@H]1OC(=O)c1ccc(C(C)(C)C)cc1 | broth dilution | – | – | 1 µg/mL |
| N=C(N)c1ccc(OCc2ccc(-c3ccccc3)cc2COc2ccc(C(=N)N)cc2)cc1 | – | BW25113 | – | ≥ 200 µg/mL |
| CCCCCCC#Cc1cncc(-c2nnc(SCc3ccc(Cl)cc3)n2C)c1 | – | – | – | ≥ 20 µg/mL |
| N=C(N)c1ccc(OCc2cc(Br)cc(COc3ccc(C(=N)N)cc3)c2)cc1 | broth dilution | W3110 | – | 100 µg/mL |
| O=C(O)c1cn(C2CC2)c2cc(N3CCNCC3)c(F)cc2c1=O | broth dilution | – | 24 h | 4.72 µM |
| CC(C)Oc1c(NC(=O)c2ccc(NC(=O)[C@H](CC(N)=O)NC(=O)c3ccc(NC(=O)c4ccccc4[N+](=O)[O-])cc3)cc2)ccc(C(=O)Nc2ccc(C(=O)O)cc2)c1O | – | DSM1116 | – | 8 µg/mL |
| COc1cccc(NCc2ccc(Oc3ccccn3)cc2)c1 | – | – | – | > 50 µg/mL |
| Cc1ccc2nc(-c3ccc([N+](=O)[O-])cc3)[nH]c2c1 | broth dilution | ATCC25922 | – | 64 µg/mL |

| Structure (SMILES) | test | test system | setting | MIC |
| --- | --- | --- | --- | --- |
| CCCCCCC/C=C/C(=O)N1C(=O)/C(=C(/C)O)C(=O)C1CCC(=O)O (centres unmarked) | – | K12, K12 | – | > 200 µg/mL |
| N=C(N)c1ccc(OCCCCCCCCCCCOc2ccc(C(=N)N)cc2)cc1 | broth dilution | BW25113 | – | > 25 µg/mL |
| Cc1ccc2nc(-c3c4ccccc4cc4ccccc34)[nH]c2c1 | broth dilution | ATCC25922 | – | 128 µg/mL |
| CC(C)(O/N=C(\C(=O)N[C@@H]1C(=O)N2C(C(=O)[O-])=C(C[n+]3ccccc3)CS[C@H]12)c1csc(N)n1)C(=O)O | broth dilution | ATCC25922 | – | 0.25 µg/mL |
| CC(C)Oc1c(NC(=O)c2ccc(NC(=O)[C@H](CC(N)=O)NC(=O)c3ccc(NC(=O)c4cccc(N)c4)cc3)cc2)ccc(C(=O)Nc2ccc(C(=O)O)cc2)c1O | – | DSM1116 | – | 32 µg/mL |
| O=c1[nH]cc(F)c(=O)[nH]1 | broth dilution | – | 24 h | > 32 µg/mL |
| CC(C)Oc1c(NC(=O)c2ccc(NC(=O)[C@H](CC(N)=O)NC(=O)c3ccc(NC(=O)c4ccc(NC(N)=O)cc4)cc3)cc2)ccc(C(=O)Nc2ccc(C(=O)O)cc2)c1O | – | DSM1116 | – | 0.5 µg/mL |
| Cc1cccc2nc(-c3ccc([N+](=O)[O-])o3)[nH]c12 | broth dilution | ATTC25922 | – | 4 µg/mL |
| O=C(O)c1cn(C2CC2)c2cc(N3CCNCC3)c(F)cc2c1=O | – | – | – | 1.6 µg/mL |
| CCCC(=O)Oc1c(C)c(O)c(C(=O)/C=C/c2ccccc2)c(OC)c1C | broth dilution | ATCC25922 | – | 5000 µg/mL |
| N=C(N)c1ccc(OCc2ccc(Br)cc2COc2ccc(C(=N)N)cc2)cc1 | – | BW25113 | – | ≥ 100 µg/mL |
| Oc1ccc(Br)cc1-c1nc2ccccc2[nH]1 | broth dilution | ATCC25922 | – | 64 µg/mL |
| N=C(N)c1ccc(OCCCCCCCCOc2ccc(C(=N)N)cc2)cc1 | – | BW25113 | – | 50 µg/mL |
| CC(C)Oc1c(NC(=O)c2ccc(NC(=O)[C@H](CC(N)=O)NC(=O)c3ccc(NC(=O)CCc4ccc(C#N)cc4)cc3)cc2)ccc(C(=O)Nc2ccc(C(=O)O)cc2)c1O | – | DSM1116 | – | 0.125 µg/mL |
| CSc1ccc(-c2nc3ccc(C)cc3n2Cc2ccccc2)cc1 | broth dilution | ATCC25922 | – | 128 µg/mL |
| CCCc1nc(Cl)c2c(c1O)C(=O)C1=C(O)[C@]3(O)C(=O)C(C(N)=O)=C(O)[C@@H](N(C)C)[C@@H]3C[C@@H]1C2.Cl | broth dilution | ATCC25922 | – | 16 µg/mL |
| COc1cccc(-c2nc3ccccc3n2Cc2ccccc2)c1 | broth dilution | ATCC25922 | – | 128 µg/mL |
| O=C(Cc1ccc(O)c(O)c1)NCCCCCCCC[P+](c1ccccc1)(c1ccccc1)c1ccccc1.[Br-] | broth dilution | ATCC25922 | 18 h | > 32 µg/mL |
| Cc1ccc(C)n1-c1ccc(-c2nnc(-c3ccccc3Cl)[nH]2)cc1 | broth dilution | ATCC10536 | 18 h | 250 µg/mL |
| CCCCCCC/C=C/C(=O)N1C(=O)/C(=C(\O)c2ccc(F)cc2)C(=O)C1CC(C)C (centres unmarked) | – | K12, K12 | – | > 200 µg/mL |
| N=C(N)c1cccc(OCc2ccccc2COc2cccc(C(=N)N)c2)c1 | – | BW25113 | – | > 200 µg/mL |
| C=CCn1c(-c2ccc(OC)c(OC)c2)nc2ccccc21 | broth dilution | ATCC25922 | – | 128 µg/mL |
